Assay results taken from the EternaBench riboswitch data.

Tested on: MS2 coat protein
Test: apparent Kd, MS2 coat protein; higher = weaker binding; RNA-MaP array; FMN 200 µM where present
How it was run: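 Each design was made on Illumina sequencing-chip clusters by stalled E. coli RNA polymerase and titrated with SNAP-549-labelled MS2 coat protein from 0.7 or 1.5 nM, doubling to 3 µM, in the absence and then the presence of constant ligand. The buffer was 100 mM Tris-HCl pH 7.5, 80 mM KCl, 4 mM MgCl2, BSA, DTT, yeast tRNA and Tween-20. The apparent Kd is the median of filtered per-cluster fits of binding curves, with green signal normalised to red-channel RNA signal and control-cluster median Fmax.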

[1] = designed as: ON switch for flavin mononucleotide, no ligand
[2] = ligand present: flavin mononucleotide, designed as: ON switch for flavin mononucleotide
[3] = designed as: OFF switch for flavin mononucleotide, no ligand
[4] = ligand present: flavin mononucleotide, designed as: OFF switch for flavin mononucleotide

Sequence: AGCCAACAUGAGGAUCACCCAUGUCUACAGGAUUAAGGAUAUGGGCAGGACUUCCCUGCACUAGAAGGUGAUCCAA
- apparent Kd [1]: 28.9 nM
- apparent Kd [2]: 251 nM

Sequence: UUUCUCGUUGUGAGGAUAUCGUUUUUGUUUUGGAUCGAGAAGGCACAUGAGGAUCACCCAUGUUUGUUGUGGUU
- apparent Kd [3]: 119 nM
- apparent Kd [4]: 87.7 nM

Sequence: CAUCAUUCUGUAAGGAUAUUAAUCGAGUGACUUAUUAAGAAGGUACAUGAGGAUCACCCAUGUGGGAGGUGAGG
- apparent Kd [3]: 363 nM
- apparent Kd [4]: 947 nM

Sequence: GGGUCAACAUGAGGAUCACCCAUGUAGGAUAUCGCUAUUGUAAUCAUGAAACAUGAUUACAAUAGCGAGAAGGACAUAUGCAAA
- apparent Kd [3]: 11.3 nM
- apparent Kd [4]: 23.4 nM

Sequence: ACAUGAGGAUCACCCAUGUAUAGAAUUGAAUGUUAAGAUACGUAGGAUAUCGAGUUUAGUAUGAUCGAGAAGGACGAUCUGAUA
- apparent Kd [1]: 19.8 nM
- apparent Kd [2]: 13.6 nM

Sequence: UUACCUCAUGAGAAGGACAUGAGGAUCACCCAUGUAGGAUAUCAUGGGUCAGUGGAAUUGAAUCUUCGGAUUCAAUAACUCUAU
- apparent Kd [1]: 114 nM
- apparent Kd [2]: 34.5 nM

Sequence: UCUCGAUGUGUAGGAUAUCUGAUUACUAUGACAAGAGAAGGGCACAUGAGGAUCACCCAUGUGGAGGACCACUGGUUCAGAUUA
- apparent Kd [3]: 31.2 nM
- apparent Kd [4]: 49.3 nM

Sequence: CCAUCGAGUGUGAGGAUAUGCUGGUCCUUGGAUCAGCAGAAGGCACAUGAGGAUCACCCAUGUGGAAACGGUGG
- apparent Kd [3]: 26.6 nM
- apparent Kd [4]: 191 nM

Sequence: UCGGCGCGAGGAUAUACGUUUGCUUUUUUUUGUCUUUGUGUACAUGAGGAUCACCCAUGUAGAAGGCGCGCCGC
- apparent Kd [3]: 21.3 nM
- apparent Kd [4]: 36.7 nM

Sequence: CUGCCCAGUGUGAGGAUAUACAAAGGAAUUCCUUGGUAGAAGGCACAUGAGGAUCACCCAUGUGACUCGCGGUA
- apparent Kd [3]: 20.6 nM
- apparent Kd [4]: 52.7 nM

Sequence: AUGGACGAAGGAUAUGCAUGGAGACCGGGCAGUUCAGCGCUACAUGAGGAUCACCCAUGUAGAAGGUCGCUCCC
- apparent Kd [3]: 16 nM
- apparent Kd [4]: 24.6 nM

Sequence: GCCAGUUAUGUAGGAUAUGCGCGGCGAGCCUGUGCAGAAGGACAUGAGGAUCACCCAUGUGUUGCGGUCUGAGUACUGAUCGCC
- apparent Kd [3]: 32.9 nM
- apparent Kd [4]: 208 nM

Sequence: GAUCUCGUCUAGAAGGUGUAAUAUAUAGUAGUACAAGGAUAUAGACAUGAGGAUCACCCAUGUCGUGCCUGGGCUCAUCUUAAA
- apparent Kd [3]: 5.92 nM
- apparent Kd [4]: 7.64 nM

Sequence: GUAGCAUACCAAGGAUAUUCAGGGCGUGGAUAGACAUGAGGAUCACCCAUGUGGCGAAAGCCUAGGGAGAAGGUGGAAUGCUAC
- apparent Kd [1]: 36.1 nM
- apparent Kd [2]: 20.1 nM

Sequence: ACUGAAGUCACAGGAUAUCAUAUGUCGGCACAUUGAGAAGGGUGACUGGGCUACAUGAGGAUCACCCAUGUGCCGUCGUAACAA
- apparent Kd [1]: 104 nM
- apparent Kd [2]: 80.4 nM

Sequence: AAACAUGUCCGAGGAUAUCUGGAAACAUUUCCAAGAGAAGGCGGACAUGAGGAUCACCCAUGUCUCUCCUCAUCAAAUCCAAAU
- apparent Kd [3]: 9.18 nM
- apparent Kd [4]: 88.9 nM

Sequence: AAAAAGUCAGGAUAUACGAAAAAAAAAAAAAAAAAAAAAAAGUAGAAGGGACAUGAGGAUCACCCAUGUGAAAA
- apparent Kd [3]: 74.7 nM
- apparent Kd [4]: 39.3 nM

Sequence: GUCGAUCACCAGAAGGACAUGAGGAUCACCCAUGUAGGAUAUGGGUAAGACGUCACAUUGGCGUGCAAACGUUUGCGUUCGUAC
- apparent Kd [1]: 11.9 nM
- apparent Kd [2]: 6.42 nM

Sequence: GUAGCUAUCGGAGGAUAUUCAUACCGGAAACGGACAUGAGGAUCACCCAUGUGGCGAAAGACUUGGGAGAAGGCCGAUAGCUAC
- apparent Kd [1]: 183 nM
- apparent Kd [2]: 35.5 nM

Sequence: AACAGUACAGGAUAUACAUGAGGAUCACCCAUGUGAGAAUUAAGUGGCGUACCACAAUGUAGAAGGGUACUGGA
- apparent Kd [3]: 77.4 nM
- apparent Kd [4]: 65.5 nM

Sequence: AUUGUAAUGUCAGGAUAUAUUAUUUUUUACAUAGUAGAAGGGAUAAUUAUACUCAUGUACAUGAGGAUCACCCAUGUUAAAUAU
- apparent Kd [1]: 58.8 nM
- apparent Kd [2]: 24.8 nM

Sequence: CCUAUAAGAAAAUAGACGAAGUGGCCAGAAGGUGAAUGCCACAUGAGGAUCACCCAUGUUUCGAUCAAGGAUAUGGUUUCUCAC
- apparent Kd [1]: 497 nM
- apparent Kd [2]: 129 nM

Sequence: GUCUUACAUGAGGAUCACCCAUGUGAGGAUAUAUGUGGUGUUGAGAAAUUGGUGUUGUAUAGAAGGCGCGUGAU
- apparent Kd [3]: 25.5 nM
- apparent Kd [4]: 24.8 nM

Sequence: GAGGAUUUUUAGCUGACAUGAGGAUCACCCAUGUCUUGACCCAGAAGGGCGUGGGAUUCCCAACCGCAGGAUAUGGAUAGUCGG
- apparent Kd [1]: 64.8 nM
- apparent Kd [2]: 35.7 nM

Sequence: CCCAGUUAUCUAGGAUAUUGUACAUGAGGAUCACCCAUGUAAUAAAUGAGGAUUUCGGGUGUCUACAAGAAGGAGAGGAUAGGC
- apparent Kd [3]: 28.6 nM
- apparent Kd [4]: 26.1 nM

Sequence: UCGUGAAUAGAGGAUAUAUUAAUAUUUAAAACAAUAGAAGGCUAAACAUGAGGAUCACCCAUGUAAAUGGUUUU
- apparent Kd [3]: 28.1 nM
- apparent Kd [4]: 116 nM

Sequence: AAUAUGUUGCAGAAGGUUAUUUUUAUAACGAUCCAUGAGACAUGAGGAUCACCCAUGUAAUAGAUGAAGGAUAUGCAAUAUAUU
- apparent Kd [3]: 6.21 nM
- apparent Kd [4]: 5.84 nM

Sequence: AAGGAGUGAGGAUAUGCUGCUCGUCACUUGCGUGAUGAGUAGCAGAAGGCACAUGAGGAUCACCCAUGUAAAGA
- apparent Kd [3]: 44.9 nM
- apparent Kd [4]: 54.5 nM

Sequence: UGAGACCUCACAGGAUAUGCUGGACUUUGUCCAGCAGAAGGGUGAAAACAUGAGGAUCACCCAUGUAUGGUCUCCAAAUUUAAG
- apparent Kd [1]: 191 nM
- apparent Kd [2]: 12.7 nM

Sequence: CGAUAGGACAGAGGAUAUACACAUGAGGAUCACCCAUGUGAUUACAACGCUUAAGCUUCAAACAUGUAGAAGGCUGUCCUAUCG
- apparent Kd [3]: 10.8 nM
- apparent Kd [4]: 19.4 nM

Sequence: GUUUUAUAGAUCCAUUUUAACAACAUGAGGAUCACCCAUGUGCAGGAUAUCGUUUGUUUUAUAUUCGAGAAGGGCAAAUUCAUU
- apparent Kd [3]: 44.3 nM
- apparent Kd [4]: 102 nM

Sequence: AAGCCUACAAUGGUGUAAUGUACAUGAGGAUCACCCAUGUACAGAAGGUGGAAUGUAAAAGGUGCCAAGGAUAUGUAUGCGGGU
- apparent Kd [3]: 12.6 nM
- apparent Kd [4]: 16.4 nM

Sequence: GGGUACAUCGGAGGAUAUCAUGUAAAUACAUGAGGAUCACCCAUGUGGAUGGAGACAUCGGAGAUUGAGAAGGCCGAUGUACCG
- apparent Kd [1]: 10.9 nM
- apparent Kd [2]: 5.56 nM

Sequence: ACAGUAUAUGUAGGAUAUCGUUGGUUAGAUAGGCGAGAAGGGCAUAGUACAUGAGGAUCACCCAUGUGUUGGUCCUCGCAGAAA
- apparent Kd [3]: 454 nM
- apparent Kd [4]: 237 nM

Sequence: GAAGAAAAGGCAGGAUAUCAGAAACACAUGAUAAGGAGAUGCAACAUGAGGAUCACCCAUGUAAAUGAGAAGGGCCGCCCUUCC
- apparent Kd [3]: 35.6 nM
- apparent Kd [4]: 62.1 nM

Sequence: UCACGGGAUUGAGGAUAUAUAUAAAUUUAUACAAUAGAAGGCAAAUUUUUAGUUUUUUCACUUUACAUGAGGAUCACCCAUGUU
- apparent Kd [3]: 26.2 nM
- apparent Kd [4]: 24.2 nM

Sequence: UUAUUCUAUAUAGGAUAUUGAUGCAAUUUACCUCAAGAAGGAUAUACAUGAGGAUCACCCAUGUUGGAUAGGGUUAGUUUGUUU
- apparent Kd [1]: 79.4 nM
- apparent Kd [2]: 76.5 nM

Sequence: UGGUACUAGGGAGGAUAUGGGAAGAUACAUGAGGAUCACCCAUGUUUAAGAAUGCCGAGAGGCAACUAGAAGGCCCUAGUAUCU
- apparent Kd [1]: 382 nM
- apparent Kd [2]: 18.9 nM

Sequence: UUUUUUGUUGUGAGGAUAUCGUAUUCUUUUUGUUACGAGAAGGCACAUGAGGAUCACCCAUGUUUCUUGAUGUU
- apparent Kd [3]: 15.8 nM
- apparent Kd [4]: 27.3 nM

Sequence: UAAACAUGAGGAUCACCCAUGUUAUGAUCGGUUGAUGAAAGUGAGGAUAUACAAAAUUUUAUGGAGUAGAAGGCACUGGGUUCU
- apparent Kd [1]: 31.1 nM
- apparent Kd [2]: 29.9 nM

Sequence: UGUAUGGACAGAGGAUAUACCGAUAGGAUCUACUAUCGAAGAAUCCUCACAUGAGGAUCACCCAUGUAGAAGGCUGUCCAUACU
- apparent Kd [3]: 41.3 nM
- apparent Kd [4]: 665 nM

Sequence: UUGGACGUCGUAGGAUAUGUAGGAUAUUCCUACAUGAGGAUCACCCAUGUUGACAUGGAAGAAGGACAGUAGGACGAUGUCCAU
- apparent Kd [1]: 251 nM
- apparent Kd [2]: 8.02 nM

Sequence: UUCAAGUUGCGAGGAUAUCGUGUUAACAUGAGGAUCACCCAUGUAAAGGUUUAUUAAAUAAUCUUCGAGAAGGCGCUUAAUGUA
- apparent Kd [1]: 24.1 nM
- apparent Kd [2]: 20.8 nM

Sequence: CUUUCGUGAGGAUAUGUGGCUUCGAUCGUGAGAUCGAGGAAACAGAAGGCACAUGAGGAUCACCCAUGUUCCUC
- apparent Kd [3]: 35.9 nM
- apparent Kd [4]: 421 nM

Sequence: CUGUAAGAUGUAGGAUAUACAAUAAUAUUGUUAGUAGAAGGACAUGAGGAUCACCCAUGUAUAUAAAUUUUAAAUACUUUUGUG
- apparent Kd [3]: 40.8 nM
- apparent Kd [4]: 31.5 nM

Sequence: GGAUCGGACAGAGGAUAUACGUGCUAGAGAUACUAGCAAAAUUUCCUCACAUGAGGAUCACCCAUGUAGAAGGCUGUCCUAUCG
- apparent Kd [3]: 15.9 nM
- apparent Kd [4]: 327 nM

Sequence: AGCAGACGAGGAUAUAGAUUUGUUGACAUGAGGAUCACCCAUGUGAUCGAUCUAUUAUAUUUAGAAGGUGUCUGCU
- apparent Kd [3]: 12.9 nM
- apparent Kd [4]: 13.5 nM

Sequence: AUUGAUAUUGAGGAUAUGCUUUUAUUUGUUCUUGCAGAAGGCGAUACAUGAGGAUCACCCAUGUUUAUGGAAGU
- apparent Kd [3]: 40.8 nM
- apparent Kd [4]: 48 nM
